Experimental findings from PubChem BioAssay AID624204 (Sanford-Burnham Center for Chemical Genomics, 2012) are described below.

SMILES strings stand for the structures. In all, about 360,000 compounds went through this assay and about 770 (0.21%) were called active. Many of the other results were omitted from the sample, so actives are more common in it than they were. A number with no mark means an inactive call.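 The calls were made as follows: active = inhibition at least 30% at 10 µM, raw YFP signal under a set limit, fluorescence ratio 0.5 to 1.5; inactive = the rest.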

Chain of Sentrin-specific protease 1 (Homo sapiens) (Q9P0U3 419-644 limits assumed): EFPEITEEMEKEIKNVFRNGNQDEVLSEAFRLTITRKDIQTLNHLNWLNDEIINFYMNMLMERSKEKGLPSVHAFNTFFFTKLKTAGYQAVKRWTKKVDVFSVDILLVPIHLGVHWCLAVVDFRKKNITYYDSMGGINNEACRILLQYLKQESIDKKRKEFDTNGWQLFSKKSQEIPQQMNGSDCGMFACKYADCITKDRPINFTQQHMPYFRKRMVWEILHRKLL

The target of this experiment is Sentrin-specific protease 1 (Homo sapiens) (UniProt Q9P0U3). Briefly: human SENP1 catalytic domain inhibitors, primary screen, biochemical, FRET, uHTS (AID 624204).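 Also: 0% = enzyme with DMSO and 100% = no enzyme wells.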 The note with it: recombinant SENP1 catalytic domain, CyPet-SUMO1-YPet FRET cleavage; at 10 µM; active compounds read high. A digest of the protocol: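 System: Recombinant human SENP1 catalytic domain, His6-tagged | Incubation: Enzyme reaction for 50 min at room temperature, dark | Medium: Tris pH 8 with BME, BSA, NP40 and catalase | Also added: 25 nM SUMO1 FRET substrate | Compound: 10 µM single point, 0.5% DMSO | Measured by: FRET fluorescence in CFP and YFP emission channels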
What is called inhibition is the change of the read-out against control, counted positive when it falls. For the compound `COC(=O)c1c(NC(=O)CN2C(=O)NC(CCc3ccccc3)C2=O)sc2c1CCCCC2` (stereo not drawn), the inhibition is -3.88%.

Regarding `Nn1c(SCC(=O)Nc2nccs2)nncc1=O`, the inhibition was 2.89%.

Regarding `N#Cc1ccc(C(C(=O)NCc2ccccc2)n2c(=O)c(-c3ccco3)nc3ccccc32)cc1` (stereo not drawn), the inhibition was -62.9%.

As to `CCOc1ccc(NS(=O)(=O)c2ccc(C(=O)NCC(c3ccccc3OC)N3CCCC3)cc2)cc1` (stereo not drawn), the inhibition is -1.55%.

Turning to `Fc1cccc(Cc2c(-c3ccc(Cl)cc3)nc3ccc(Cl)cn23)c1`, the inhibition is 9.99%.

`CCCn1c(=O)c2ccccc2n2c(SCC(=O)/C(C#N)=C(\C)N)nnc12`: the inhibition was -2.1%.

Turning to `N/C(=N\OC(=O)CCc1ccccc1)c1ccc(Cl)cc1`, the inhibition was 4.15%.

As to `CCOc1cc(/C=C2\C(=N)N3N=C(C)SC3=NC2=O)ccc1OCCOc1ccccc1`, the inhibition is -3.15%.

Take `O=C(NCCC1CCCCN1S(=O)(=O)c1cccs1)C(=O)Nc1ccc(F)cc1F` (stereo not drawn): the inhibition was 0.809%.

For the compound `Cn1c(N)cc(=O)n(C)c1=S`, the inhibition is -0.927%.

With `O=C(Nc1cccc(OCC(=O)N2CCOCC2)c1)C1CCCCC1`, the inhibition is -0.72%.

`CC1(C)CN(c2ccc(-c3ccnc4ncnn34)cc2)C1=O`: the inhibition is -1.93%.

Consider `COC(=O)CNC(=O)C(CCSC)NC(C)=O` (stereo not drawn), for which the inhibition was 2.78%.

With `Cc1ccc(NC(=O)COC(=O)CCc2nc3ccccc3n2-c2ccccc2)c(C)c1`, the inhibition was 0.304%.

For `Cc1ncc(CO)c(/C=N/NC(=O)c2cccc(S(=O)(=O)N3CCCC3)c2)c1O`, the inhibition was -24.8%.

On to `CO[C@H]1[C@@H]2C=CO[C@@H](O[C@H]3O[C@@H](CO)[C@H](O)[C@@H](O)[C@@H]3O)[C@@H]2[C@@]2(CO)O[C@@H]12`, for which the inhibition is -2%.

Turning to `CCC1OC(c2ccc([N+](=O)[O-])cc2)=Nc2ccccc21` (stereo not drawn), the inhibition was -7.92%.

For the compound `CCc1ccc2ncc(C(=O)c3ccccc3)c(N3CCOCC3)c2c1`, the inhibition is -0.316%.

For `NC1=NN(c2cccc(C(=O)O)c2)C(=O)C1`, the inhibition is 4.58%.

For the compound `CC1(C(=O)NCc2ccccc2)CSCC(=O)N1CCCn1ccnc1` (stereo not drawn), the inhibition was 0.15%.

As for `CNC(=O)C[C@H]1C(=O)N(c2ccc(OC)cc2)C[C@@H]1Cc1ccccc1`, the inhibition is 3.98%.

Consider `O=C(COc1ccc(/C=N/NS(=O)(=O)c2ccccc2)cc1)NCCc1ccccc1`, for which the inhibition was 3.48%.

As to `COc1ccc2oc(C(=O)OCC(=O)N(CC(C)C)c3c(N)n(Cc4ccccc4)c(=O)[nH]c3=O)c(C)c2c1`, the inhibition is -9.9%.

On to `CCOC(=O)C1CCN(c2ncnc3c2c(-c2ccccc2)cn3-c2ccc(C)cc2)CC1`, for which the inhibition was 47.1% (active).

For the compound `CC(C)OC(=O)CC(=O)CC(O)c1cccc([N+](=O)[O-])c1` (stereo not drawn), the inhibition was 1.31%.

Regarding `COc1ccc(S(=O)(=O)N2CCC(C(=O)NCCC(=O)NCCc3cccc(F)c3)CC2)cc1`, the inhibition was 1.66%.

`CCOC(=O)c1cc2c(=O)n3ccccc3nc2n(CC(C)C)c1=NC(=O)c1c(-c2c(F)cccc2Cl)noc1C`: the inhibition was -28.9%.

As for `Cc1cccc(NC(=O)c2ccc3c(=O)n(CC4CCCO4)c(=S)[nH]c3c2)c1` (stereo not drawn), the inhibition was -0.024%.
